According to ChEMBL document CHEMBL3352312, “Synthesis of linear and cyclic guazatine derivatives endowed with antibacterial activity” (Bioorg Med Chem Lett, 2014):

How the values were obtained:
Enterococcus faecalis = assay: Antibacterial activity against Enterococcus faecalis ATCC 19433 after 16 to 18 hrs by microbroth dilution method; assay type: functional
How it was run: (§1)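 Broth microdilution in Mueller–Hinton broth following CLSI recommendations. Strains came from ATCC or CCUG collections or the authors' clinical isolates. Compounds were dissolved in DMSO as a 100 mg/ml stock and then diluted in culture medium. Inoculum was 5 × 10⁴ CFU/well. MIC was read after 16–18 h incubation at 35–37 °C.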

[1] = Metabolic stability in human liver microsomes after 60 mins by LC-UV-MS analysis; assay type: ADME; conditions: read-out: Stability
Staphylococcus hominis = assay: Antibacterial activity against linezolid-resistant Staphylococcus hominis SI-7/2011 after 16 to 18 hrs by microbroth dilution method; assay type: functional
How it was run: (§2)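 Broth microdilution MIC per CLSI in Mueller–Hinton broth. Inoculum 5 × 10⁴ CFU/well. Compounds dissolved in DMSO at 100 mg/ml, then diluted in culture medium. Plates incubated 16–18 h at 35–37 °C before reading the MIC. Strains were taken from ATCC or CCUG collections or from the authors' clinical isolate collection.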

Bacillus subtilis = assay: Antibacterial activity against Bacillus subtilis ATCC 6633 after 16 to 18 hrs by microbroth dilution method; assay type: functional; how it was run: as §1
Pseudomonas aeruginosa [2] = assay: Antibacterial activity against penicillin/expanded-spectrum cephalosporin/carbapenem/aminoglycoside-resistant Pseudomonas aeruginosa 101/1477 after 16 to 18 hrs by microbroth dilution method; assay type: functional; how it was run: as §2
[3] = Apparent permeability of the compound at pH 7.4 after 5 hrs by PAMPA; assay type: physicochemical
How it was run: (§3)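 Parallel artificial membrane permeability assay run at physiological pH 7.4 and at alkaline pH 10.0, the duodenal-like condition, as a gastrointestinal permeability model. Apparent permeability (P_app) is reported in nm/s, together with the percentage of compound retained in the membrane.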

Streptococcus pyogenes = assay: Antibacterial activity against Streptococcus pyogenes ATCC 12344 after 16 to 18 hrs by microbroth dilution method; assay type: functional; how it was run: as §1
Escherichia coli = assay: Antibacterial activity against Escherichia coli CCUGT after 16 to 18 hrs by microbroth dilution method; assay type: functional; how it was run: as §1
Staphylococcus aureus [4] = assay: Antibacterial activity against glycopeptide-resistant Staphylococcus aureus ATCC 700699 (VanA) after 16 to 18 hrs by microbroth dilution method; assay type: functional; how it was run: as §2
[5] = Solubility of the compound in pure water at 1.2 mg after 24 to 36 hrs by LC-MS/MS analysis; assay type: physicochemical
[6] = system: Stenotrophomonas maltophilia; assay: Antibacterial activity against penicillin/expanded-spectrum cephalosporin/carbapenem/monobactam/aminoglycoside/trimethoprim/sulfamethoxazole/fosfomycin-resistant Stenotrophomonas maltophilia 634/08 after 16 to 18 hrs by microbroth dilution method; assay type: functional; how it was run: as §2
[7] = system: Achromobacter xylosoxidans; assay: Antibacterial activity against penicillin/expanded-spectrum cephalosporin/carbapenem/aminoglycoside-resistant Achromobacter xylosoxidans AX 22 after 16 to 18 hrs by microbroth dilution method; assay type: functional; how it was run: as §2
[8] = system: Staphylococcus haemolyticus; assay: Antibacterial activity against aminoglycoside-resistant Staphylococcus haemolyticus SI-6/2011 after 16 to 18 hrs by microbroth dilution method; assay type: functional; how it was run: as §2
[9] = Apparent permeability of the compound assessed as membrane retention at pH 10.0 after 5 hrs by PAMPA; assay type: physicochemical; conditions: pH 10, 5 h; how it was run: as §3
[10] = Cytotoxicity against human HeLa cells after 48 hrs; assay type: cell-based
Acinetobacter baumannii [11] = assay: Antibacterial activity against penicillin/expanded-spectrum cephalosporin/carbapenem/aztreonam/aminoglycoside/fluoroquinolone/fosfomycin/trimethoprim/sulfamethoxazole-resistant Acinetobacter baumannii AC-54/97 after 16 to 18 hrs by microbroth dilution method; assay type: functional; how it was run: as §2
Staphylococcus warneri = assay: Antibacterial activity against penicillin/aminoglycoside-resistant Staphylococcus warneri SI-5/2011 after 16 to 18 hrs by microbroth dilution method; assay type: functional; how it was run: as §2
Pseudomonas aeruginosa [12] = assay: Antibacterial activity against penicillin/expanded-spectrum cephalosporin/carbapenem/monobactam/aminoglycoside/fluoroquinolone-resistant Pseudomonas aeruginosa VR-143/97 after 16 to 18 hrs by microbroth dilution method; assay type: functional; how it was run: as §2
Aeromonas hydrophila = assay: Antibacterial activity against Aeromonas hydrophila ATCC 7966 after 16 to 18 hrs by microbroth dilution method; assay type: functional; how it was run: as §1
Enterobacter cloacae = assay: Antibacterial activity against penicillin/CEPH/carbapenem/aminoglycoside/fluoroquinolone-resistant Enterobacter cloacae VA-417/02 after 16 to 18 hrs by microbroth dilution method; assay type: functional; how it was run: as §2
Acinetobacter baumannii [13] = assay: Antibacterial activity against Acinetobacter baumannii ATCC 17978 after 16 to 18 hrs by microbroth dilution method; assay type: functional; how it was run: as §1
[14] = system: Staphylococcus epidermidis; assay: Antibacterial activity against Staphylococcus epidermidis ATCC 14990 after 16 to 18 hrs by microbroth dilution method; assay type: functional; how it was run: as §1
[15] = Apparent permeability of the compound at pH 10.0 after 5 hrs by PAMPA; assay type: physicochemical; how it was run: as §3
[16] = Cytotoxicity against human HeLa cells after 24 hrs; assay type: cell-based
Staphylococcus aureus [17] = assay: Antibacterial activity against Staphylococcus aureus ATCC 25923 after 16 to 18 hrs by microbroth dilution method; assay type: functional; how it was run: as §2
[18] = Apparent permeability of the compound assessed as membrane retention at pH 7.4 after 5 hrs by PAMPA; assay type: physicochemical; conditions: pH 7.4, 5 h; how it was run: as §3
[19] = Ratio of CC50 for human HeLa cells to MIC for Klebsiella pneumoniae 7023
Alcaligenes faecalis = assay: Antibacterial activity against expanded-spectrum cephalosporin/carbapenem/monobactam-resistant Alcaligenes faecalis 424/98 after 16 to 18 hrs by microbroth dilution method; assay type: functional; how it was run: as §2
[20] = system: Elizabethkingia meningoseptica; assay: Antibacterial activity against Elizabethkingia meningoseptica CCUG 4310 after 16 to 18 hrs by microbroth dilution method; assay type: functional; how it was run: as §1
Staphylococcus aureus [21] = assay: Antibacterial activity against penicillin-resistant Staphylococcus aureus ATCC 43300 after 16 to 18 hrs by microbroth dilution method; assay type: functional; how it was run: as §2
Pseudomonas aeruginosa [22] = assay: Antibacterial activity against Pseudomonas aeruginosa ATCC 27853 after 16 to 18 hrs by microbroth dilution method; assay type: functional; how it was run: as §1
Klebsiella pneumoniae [23] = assay: Antibacterial activity against Klebsiella pneumoniae ATCC 13833 after 16 to 18 hrs by microbroth dilution method; assay type: functional; how it was run: as §1
[24] = Ratio of CC50 for human HeLa cells to MIC for Escherichia coli CCUGT
Klebsiella pneumoniae [25] = assay: Antibacterial activity against penicillin/expanded-spectrum cephalosporin/carbapenem/aminoglycoside/fluoroquinolone/trimethoprim/sulfamethoxazole-resistant Klebsiella pneumoniae 7023 after 16 to 18 hrs by microbroth dilution method; assay type: functional; how it was run: as §2
Albumin = Albumin (Homo sapiens, UniProt P02768); assay: Binding affinity to human serum albumin after 30 mins by fluorescence spectroscopic analysis; assay type: ADME
Chain of Albumin (P02768 whole entry): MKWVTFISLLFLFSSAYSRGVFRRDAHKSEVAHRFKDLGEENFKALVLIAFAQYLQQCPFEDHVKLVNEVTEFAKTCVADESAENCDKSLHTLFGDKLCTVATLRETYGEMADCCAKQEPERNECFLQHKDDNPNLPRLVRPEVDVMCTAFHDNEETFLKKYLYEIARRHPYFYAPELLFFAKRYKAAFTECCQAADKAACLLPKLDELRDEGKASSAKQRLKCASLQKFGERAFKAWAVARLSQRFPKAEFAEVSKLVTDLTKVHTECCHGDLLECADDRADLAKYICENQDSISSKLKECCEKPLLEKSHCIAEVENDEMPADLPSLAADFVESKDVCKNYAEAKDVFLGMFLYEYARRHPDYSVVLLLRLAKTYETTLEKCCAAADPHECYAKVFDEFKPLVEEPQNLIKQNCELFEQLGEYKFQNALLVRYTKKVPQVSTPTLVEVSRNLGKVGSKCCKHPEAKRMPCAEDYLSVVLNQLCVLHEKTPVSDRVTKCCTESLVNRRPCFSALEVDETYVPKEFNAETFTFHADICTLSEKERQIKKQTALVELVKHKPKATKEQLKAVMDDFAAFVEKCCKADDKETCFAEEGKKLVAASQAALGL

Compound | MIC (Enterococcus faecalis) [µg/mL] | MIC (Bacillus subtilis) [µg/mL] | MIC (Pseudomonas aeruginosa [2]) [µg/mL] | Papp at 5 h [3] [×10⁻⁶ cm/s] | MIC (Streptococcus pyogenes) [µg/mL] | MIC (Escherichia coli) [µg/mL] | MIC [6] [µg/mL] | MIC [7] [µg/mL] | Papp [9] [%] | MIC (Acinetobacter baumannii [11]) [µg/mL] | MIC (Pseudomonas aeruginosa [12]) [µg/mL] | MIC (Aeromonas hydrophila) [µg/mL] | MIC (Enterobacter cloacae) [µg/mL] | MIC (Acinetobacter baumannii [13]) [µg/mL] | MIC [14] [µg/mL] | Papp at 5 h [15] [×10⁻⁶ cm/s] | Papp [18] [%] | MIC [20] [µg/mL] | MIC (Pseudomonas aeruginosa [22]) [µg/mL] | MIC (Klebsiella pneumoniae [23]) [µg/mL] | other results
N=C(N)NCCCCCCCCNCCCCCCCCNC(=N)NCC1CC1.O=C(O)C(F)(F)F.O=C(O)C(F)(F)F.O=C(O)C(F)(F)F | 1 | 0.5 | 8 | 0.95 | < 0.125 | 0.5 | 4 | 4 | 60.6 | 4 | 8 | 8 | 2 | 4 | 0.5 | 16.7 | 8.8 | 32 | 8 | 1 | remaining at 1 h [1]: > 99%; MIC (Staphylococcus hominis): 2 µg/mL; MIC (Staphylococcus aureus [4]): 4 µg/mL; solubility [5]: 966 µg/mL; MIC [8]: 2 µg/mL; CC50 at 48 h [10]: 62 µM; MIC (Staphylococcus warneri): 2 µg/mL; CC50 at 24 h [16]: 92.6 µM; MIC (Staphylococcus aureus [17]): 4 µg/mL; Ratio [19]: >=70; MIC (Alcaligenes faecalis): 4 µg/mL; MIC (Staphylococcus aureus [21]): 4 µg/mL; Ratio [24]: >=70; MIC (Klebsiella pneumoniae [25]): 2 µg/mL; Kd (Albumin): 26.5 µM
C=C(C)CNC(=N)NCCCCCCCCN1CCCCCCCCNC(=N)NC1=O.O=C(O)C(F)(F)F.O=C(O)C(F)(F)F | 1 | 0.5 | 8 |  | 0.5 | 0.5 | 4 | 8 |  | 4 | 8 | 4 | 1 | 8 | 0.5 |  |  | 32 | 8 | 1 | MIC (Alcaligenes faecalis): 4 µg/mL; MIC (Klebsiella pneumoniae [25]): 1 µg/mL
C#CCNC(=N)N(C)CCCCCCCCNCCCCCCCCNC(=N)N.O=C(O)C(F)(F)F.O=C(O)C(F)(F)F.O=C(O)C(F)(F)F | 8 | 256 |  |  | 16 | > 256 |  |  |  |  |  | > 256 |  | 256 | 16 |  |  | 64 | 32 | 16 | 
CN(CCCCCCCCNCCCCCCCCNC(=N)N)C(=N)NCc1ccccc1.O=C(O)C(F)(F)F.O=C(O)C(F)(F)F.O=C(O)C(F)(F)F | 16 | > 256 |  |  | 16 | > 256 |  |  |  |  |  | 256 |  | 128 | 32 |  |  | 64 | 32 | 32 | 
O=C(N[C@H](CO)[C@H](O)c1ccc([N+](=O)[O-])cc1)C(Cl)Cl [CHLORAMPHENICOL] |  |  |  | 0.03 |  |  |  |  | 0 |  |  |  |  |  |  | 0.057 | 0 |  |  |  | 
CO[C@H]1/C=C/O[C@@]2(C)Oc3c(C)c(O)c4c(O)c(c5c(nc6cc(C)ccn65)c4c3C2=O)NC(=O)/C(C)=C\C=C\[C@H](C)[C@H](O)[C@@H](C)[C@@H](O)[C@@H](C)[C@H](OC(C)=O)[C@@H]1C [RIFAXIMIN] |  |  |  | 0.006 |  |  |  |  | 0 |  |  |  |  |  |  | 0.012 | 0 |  |  |  | 
